Published values of several laboratories.
Compare with care: the assays were run in different laboratories.

The IC50 of `CC1(C)CCC(CN2CCN(c3ccc(C(=O)NS(=O)(=O)c4ccc(NCC5CCOCC5)c([N+](=O)[O-])c4)c(Oc4cnc5[nH]ccc5c4)c3)CC2)=C(c2ccc(Cl)cc2)C1` is reported as 0.013 µM (KMS-12-PE; cell growth or viability, ATP luminescence; 48 h).
For `CC(O)CSc1nnc(-c2ccccc2)n1-c1ccccc1` (stereo not shown), the inhibition zone was 10 mm (Staphylococcus aureus; microbial growth, disc diffusion; 25 µg/disc).
For `COc1cc2ncnc(N(C)c3ccc4c(c3)/C(=C/c3cccc(Cl)c3)C(=O)N4C)c2cc1OC`, the IC50 was 10.1 µM (BEAS-2B; cell growth or viability, MTT).
`Cc1c(C(=O)O)ccc2c3n(nc12)[C@@H]1[C@H](C3)N(CC2CC2)[C@@]2(C(=O)Nc3cc(Cl)ccc32)[C@H]1c1cccc(Cl)c1F` gave a GI50 of 0.005 µM (human Fibroblast; cell growth or viability, ATP luminescence; 72 h).
For `COc1cc(C=Nc2ccc(C)cc2Cl)ccc1O`, the inhibition zone was 14.8 mm (Escherichia coli; microbial growth, disc diffusion; 2000 µg/mL, 24 h).
`CC(O)CSc1nnc(Cn2cnc3c2c(=O)n(C)c(=O)n3C)n1-c1ccccc1` (stereo not shown) gave an inhibition zone of 11 mm (Escherichia coli; microbial growth, disc diffusion; 25 µg/disc).
The IC50 of `Cc1nc(Nc2ccc3c(c2)/C(=C/c2ccccc2C)C(=O)N3C)c2ccccc2n1` is reported as 15.5 µM (BEAS-2B; cell growth or viability, MTT).
With `CN(C)[C@@H]1C(O)=C(C(N)=O)C(=O)[C@@]2(O)C(O)=C3C(=O)c4c(O)cccc4[C@@](C)(O)[C@H]3C[C@@H]12` the inhibition zone was 0 mm (Escherichia coli; microbial growth, disc diffusion; 100 µg/mL, 24 h).
The IC50 of `CC(C)c1ccccc1[C@@H]1CCCN1C1CC2(CCN(c3ccc(C(=O)NS(=O)(=O)c4ccc(NC[C@H]5CC[C@](C)(O)CC5)c([N+](=O)[O-])c4)c(Oc4cnc5[nH]ccc5c4)c3)CC2)C1` is reported as 0.0012 µM (MV4-11; cell growth or viability, ATP luminescence; 48 h).
For `C=CC(=O)NC1CCN(c2ncc3ncnc(Nc4ccc(Oc5ccc6c(c5)ncn6C)c(C)c4)c3n2)CC1`, the EC50 was 0.0541 µM (IM95; cell growth or viability).
